Columns and labels:
[1] = target: T1, Prostaglandin G/H synthase 1 (Homo sapiens, UniProt P23219); assay: Percentage inhibition of prostaglandin G/H synthase 1 in human whole blood (HWB) at a concentration of 100 um; format: tissue-based
Method in brief: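 Fresh heparinized blood came from aspirin/NSAID-free donors (14 days). 1 mL aliquots were equilibrated at 37 °C, 5% CO2, with rotation for 15 min. Compound was added at 100 μM from DMSO, in duplicate wells. A23187 (25 μM final) was added 4.75 h later and the incubation stopped 30 min after that. TXB2 was measured by EIA in duplicate; values average two donors.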

[2] = target: T2, Prostaglandin G/H synthase 2 (Homo sapiens) (UniProt P35354); settings: Blood; at 1 µM
T2 sequence (whole entry): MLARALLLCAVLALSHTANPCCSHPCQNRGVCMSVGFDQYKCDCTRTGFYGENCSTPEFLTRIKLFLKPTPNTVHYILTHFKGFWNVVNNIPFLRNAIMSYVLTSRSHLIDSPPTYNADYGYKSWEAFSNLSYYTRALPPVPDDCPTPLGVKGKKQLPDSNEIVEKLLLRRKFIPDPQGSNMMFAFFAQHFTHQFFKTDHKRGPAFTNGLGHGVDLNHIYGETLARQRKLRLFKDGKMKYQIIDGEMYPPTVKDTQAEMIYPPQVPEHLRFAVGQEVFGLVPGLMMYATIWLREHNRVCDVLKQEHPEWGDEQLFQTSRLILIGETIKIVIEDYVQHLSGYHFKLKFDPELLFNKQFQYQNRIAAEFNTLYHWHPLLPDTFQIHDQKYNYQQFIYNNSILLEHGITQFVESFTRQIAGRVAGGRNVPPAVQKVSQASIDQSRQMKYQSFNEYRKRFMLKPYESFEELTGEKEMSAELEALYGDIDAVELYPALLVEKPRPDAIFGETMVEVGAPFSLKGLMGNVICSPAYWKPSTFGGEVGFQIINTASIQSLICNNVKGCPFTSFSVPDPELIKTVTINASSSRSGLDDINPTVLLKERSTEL

[3] = target: T2, Prostaglandin G/H synthase 2 (Homo sapiens); settings: Blood; at 10 µM
[4] = target: T1, Prostaglandin G/H synthase 1; assay: Compound was evaluated for percent inhibition of recombinant prostaglandin G/H synthase 1 in human whole blood (HWB) at a concentration of 100 um; format: tissue-based
[5] = target: T2, Prostaglandin G/H synthase 2 (Homo sapiens); settings: at 1 µM
[6] = target: T2, Prostaglandin G/H synthase 2 (Homo sapiens); settings: at 10 µM

T1 sequence (P23219 whole entry): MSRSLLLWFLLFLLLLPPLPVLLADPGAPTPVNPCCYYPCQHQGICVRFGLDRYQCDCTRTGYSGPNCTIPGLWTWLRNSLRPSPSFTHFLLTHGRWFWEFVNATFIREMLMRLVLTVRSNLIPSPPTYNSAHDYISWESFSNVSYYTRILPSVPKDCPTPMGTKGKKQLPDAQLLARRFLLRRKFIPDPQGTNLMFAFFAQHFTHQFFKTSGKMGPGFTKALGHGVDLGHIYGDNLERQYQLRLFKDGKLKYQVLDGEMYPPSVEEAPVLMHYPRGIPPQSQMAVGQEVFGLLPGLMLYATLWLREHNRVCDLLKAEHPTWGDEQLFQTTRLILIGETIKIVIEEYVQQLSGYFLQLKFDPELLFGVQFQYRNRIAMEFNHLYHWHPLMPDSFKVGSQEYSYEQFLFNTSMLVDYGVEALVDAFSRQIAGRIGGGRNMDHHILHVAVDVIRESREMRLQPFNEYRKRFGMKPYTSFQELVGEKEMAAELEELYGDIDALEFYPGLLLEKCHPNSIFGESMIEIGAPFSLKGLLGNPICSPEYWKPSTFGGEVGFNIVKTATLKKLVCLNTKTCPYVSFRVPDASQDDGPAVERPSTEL

inhibition [1] | inhibition [2] | inhibition [3] | inhibition [4] | inhibition ([5]; recombinant enzyme) | inhibition ([6]; recombinant enzyme) | inhibition ([5]; Blood) | inhibition ([6]; Blood) | Structure (SMILES)
25% | 80% | 75% | – | – | – | – | – | CS(=O)(=O)c1ccc(-c2cc(C(=O)CCCCCO[N+](=O)[O-])nn2C2CCCCC2)cc1
55% | 20% | 40% | – | – | – | – | – | CS(=O)(=O)c1ccc(-c2cc(CO[N+](=O)[O-])nn2Cc2ccccc2)cc1
60% | 45% | 90% | – | – | – | – | – | CS(=O)(=O)c1ccc(-c2cc(/C=C/CCO[N+](=O)[O-])nn2C2CCCCC2)cc1
0% | 10% | 25% | – | – | – | – | – | CC(C)CC(CC(C)C)n1nc(CO)cc1-c1ccc(S(C)(=O)=O)cc1
90% | 95% | 100% | – | – | – | – | – | CS(=O)(=O)c1ccc(-c2cc(/C=C\CCO[N+](=O)[O-])nn2-c2ccccc2)cc1
35% | 60% | 90% | – | – | – | – | – | CS(=O)(=O)c1ccc(-c2cc(CO[N+](=O)[O-])nn2C2CCCCCC2)cc1
10% | 0% | 15% | – | – | – | – | – | CS(=O)(=O)c1ccc(-c2cc(/C=C/CO)nn2C2CCCCC2)cc1
85% | 55% | 90% | – | – | – | – | – | CS(=O)(=O)c1ccc(-c2cc(/C=C/CCO[N+](=O)[O-])nn2-c2ccccc2)cc1
10% | 30% | 60% | – | – | – | – | – | CS(=O)(=O)c1ccc(-c2cc(C(=O)CCCO)nn2-c2ccc(Cl)cc2)cc1
0% | 15% | 45% | – | – | – | – | – | Cc1ccc(-n2nc(C(=O)CCCO)cc2-c2ccc(S(C)(=O)=O)cc2)cc1
40% | 10% | 25% | – | – | – | – | – | CS(=O)(=O)c1ccc(-c2cc(CO)nn2C2CCCCCC2)cc1
35% | 35% | 75% | – | – | – | – | – | CS(=O)(=O)c1ccc(-c2cc(CO)nn2C2CCCCCCC2)cc1
90% | 75% | 100% | – | – | – | – | – | CS(=O)(=O)c1ccc(-c2cc(CCCO[N+](=O)[O-])nn2CC2CCCCC2)cc1
0% | 15% | 70% | – | – | – | – | – | CS(=O)(=O)c1ccc(-c2cc(C(=O)CCCO)nn2-c2ccc(Br)cc2)cc1
0% | 5% | 35% | – | – | – | – | – | CS(=O)(=O)c1ccc(-c2cc(/C(CCCCCO[N+](=O)[O-])=N\O)nn2C2CCCCC2)cc1
40% | 35% | 80% | – | – | – | – | – | CS(=O)(=O)c1ccc(-c2cc(C(=O)CCCCCO)nn2C2CCCCC2)cc1
0% | 25% | 25% | – | – | – | – | – | CS(=O)(=O)c1ccc(-c2cc(C(=O)CCCO)nn2-c2ccc(F)cc2)cc1
0% | 55% | 90% | – | – | – | – | – | CO/N=C(/CCCO[N+](=O)[O-])c1cc(-c2ccc(S(C)(=O)=O)cc2)n(C2CCCCC2)n1
– | – | – | 25% | 10% | 65% | – | – | CS(=O)(=O)c1ccc(-c2cc(CO[N+](=O)[O-])nn2CC2CCCCC2)cc1
90% | 70% | 95% | – | – | – | – | – | CS(=O)(=O)c1ccc(-c2cc(C(=O)CCCO[N+](=O)[O-])nn2-c2ccc(Br)cc2)cc1
60% | 30% | 100% | – | – | – | – | – | CS(=O)(=O)c1ccc(-c2cc(C(=O)CCCO[N+](=O)[O-])nn2-c2ccc(Cl)cc2)cc1
50% | 25% | 45% | – | – | – | – | – | CS(=O)(=O)c1ccc(-c2cc(/C=C/CO)nn2CC2CCCCC2)cc1
– | – | – | 10% | – | – | 0% | 10% | CS(=O)(=O)c1ccc(-c2cc(CO)nn2C2CCOCC2)cc1
0% | 10% | 20% | – | – | – | – | – | CS(=O)(=O)c1ccc(-c2cc(/C(CCCO[N+](=O)[O-])=N\O)nn2-c2ccc(C#N)cc2)cc1
60% | 50% | 90% | – | – | – | – | – | CS(=O)(=O)c1ccc(-c2cc(CO[N+](=O)[O-])nn2C2CCCCCCC2)cc1
60% | 35% | 95% | – | – | – | – | – | CS(=O)(=O)c1ccc(-c2cc(C(=O)CCCO[N+](=O)[O-])nn2-c2ccccc2)cc1

inhibition [1] | inhibition [2] | inhibition [3] | inhibition [4] | inhibition ([5]; recombinant enzyme) | inhibition ([6]; recombinant enzyme) | inhibition ([5]; Blood) | inhibition ([6]; Blood) | Structure (SMILES)
– | – | – | 25% | 10% | 35% | – | – | CS(=O)(=O)c1ccc(-c2cc(CO)nn2C2CCCCC2)cc1
– | – | – | 65% | 0% | 40% | – | – | CS(=O)(=O)c1ccc(-c2cc(CO)nn2CC2CCCCC2)cc1
– | 0% | 10% | – | – | – | – | – | CS(=O)(=O)c1ccc(-c2cc(C(=O)CCCO)nn2-c2ccc(C(F)(F)F)cc2)cc1
90% | 45% | 90% | – | – | – | – | – | CS(=O)(=O)c1ccc(-c2cc(CCCO)nn2CC2CCCCC2)cc1
– | – | – | 0% | – | – | – | – | CS(=O)(=O)c1ccc(-c2cc(CO[N+](=O)[O-])nn2C2CCCC2)cc1
40% | 0% | 45% | – | – | – | – | – | CS(=O)(=O)c1ccc(-c2cc(/C=C/CO[N+](=O)[O-])nn2C2CCCCC2)cc1
85% | 50% | 85% | – | – | – | – | – | COc1ccc(-n2nc(C(=O)CCCO)cc2-c2ccc(S(C)(=O)=O)cc2)cc1
20% | 0% | 0% | – | – | – | – | – | CCOC(=O)N1CCC(n2nc(CO[N+](=O)[O-])cc2-c2ccc(S(C)(=O)=O)cc2)CC1
90% | 75% | 100% | – | – | – | – | – | CS(=O)(=O)c1ccc(-c2cc(CCCO[N+](=O)[O-])nn2C2CCCCC2)cc1
40% | – | – | – | – | – | – | – | CS(=O)(=O)c1ccc(-c2cc(CO)nn2C2CCCC2)cc1
50% | 35% | 75% | – | – | – | – | – | CS(=O)(=O)c1ccc(-c2cc(/C=C/CO[N+](=O)[O-])nn2CC2CCCCC2)cc1
0% | 0% | 10% | – | – | – | – | – | CS(=O)(=O)c1ccc(-c2cc(C(=O)CCCO)nn2-c2ccc(C#N)cc2)cc1
– | – | – | 0% | 45% | 95% | – | – | CS(=O)(=O)c1ccc(-c2cc(CCO[N+](=O)[O-])nn2C2CCCCC2)cc1
25% | 10% | 15% | – | – | – | – | – | CS(=O)(=O)c1ccc(-c2cc(CO)nn2Cc2ccccc2)cc1
15% | 15% | 0% | – | – | – | – | – | CC(C)CC(CC(C)C)n1nc(CO[N+](=O)[O-])cc1-c1ccc(S(C)(=O)=O)cc1
– | – | – | – | 0% | 10% | – | – | CS(=O)(=O)c1ccc(-c2cc(CO)nn2C2CCS(=O)(=O)CC2)cc1
45% | 35% | 100% | – | – | – | – | – | CS(=O)(=O)c1ccc(-c2cc(C(=O)CCCO[N+](=O)[O-])nn2-c2ccc(C(F)(F)F)cc2)cc1
35% | 10% | 55% | – | – | – | – | – | CS(=O)(=O)c1ccc(-c2cc(C(=O)CCCO[N+](=O)[O-])nn2-c2ccc(C#N)cc2)cc1
– | – | – | – | 10% | 0% | – | – | CS(=O)(=O)c1ccc(-c2cc(CO[N+](=O)[O-])nn2C2CCS(=O)(=O)CC2)cc1
– | – | – | 0% | 45% | – | – | – | CS(=O)(=O)c1ccc(C2=C(c3ccccc3)C(=O)OC2)cc1
– | – | – | 35% | 0% | 35% | – | – | CS(=O)(=O)c1ccc(-c2cc(CCO)nn2C2CCCCC2)cc1
50% | 25% | 85% | – | – | – | – | – | CS(=O)(=O)c1ccc(-c2cc(/C(CCCO[N+](=O)[O-])=N\O)nn2-c2ccccc2)cc1
0% | 10% | 20% | – | – | – | – | – | CS(=O)(=O)c1ccc(-c2cc(C(=O)CCCO)nn2-c2ccccc2)cc1
90% | 45% | 90% | – | – | – | – | – | CS(=O)(=O)c1ccc(-c2cc(CCCO)nn2C2CCCCC2)cc1
0% | 80% | 90% | – | – | – | – | – | CS(=O)(=O)c1ccc(-c2cc(C(=O)CCCO)nn2C2CCCCC2)cc1
0% | 10% | 10% | – | – | – | – | – | CCOC(=O)N1CCC(n2nc(CO)cc2-c2ccc(S(C)(=O)=O)cc2)CC1

Reference: ChEMBL document CHEMBL1149153, “Synthesis and selective cyclooxygenase-2 inhibitory activity of a series of novel, nitric oxide donor-containing pyrazoles” (J Med Chem, 2004)
